Data as given in ChEMBL document CHEMBL1128728, “Synthesis and evaluation of terbenzimidazoles as topoisomerase I inhibitors” (J Med Chem, 1995).
pIC50: −log10 of the molar value.

Key:
[1] = test system: DNA topoisomerase 1 (Bos taurus); test: The compound was tested for topoisomerase-1 mediated DNA cleavage, activity is expressed as REC(relative effective concentration) i.e., concentration relative to Hoechst 33342.
[2] = test system: RPMI 8402; test: Cytotoxicity against Camptothecin-resistant (CPT -K5) cell line.; type: functional, cell-based; settings: Homo sapiens
Method in brief: (§1)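 MTT microtiter tetrazolium assay; human lymphoblast RPMI 8402 and camptothecin-resistant CPT-K5 grown in suspension at 37 °C, 5% CO2, RPMI medium with 10% heat-inactivated FBS, 2 mM L-glutamine, penicillin 100 U/mL, streptomycin 0.1 mg/mL. Continuous exposure to varying drug concentrations; MTT read at end of day 4; IC50 calculated.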

[3] = test system: RPMI 8402; test: Cytotoxicity against Human lymphoblast (RPMI 8402) cell line; type: functional, cell-based
Method in brief: as §1

[4] = test system: KB; test: Cytotoxicity against human epidermoid carcinoma vinblastine-selected multidrug-resistant (KBV-1) cell line.; type: functional, cell-based
Method in brief: (§2)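 Human epidermoid carcinoma KB3-1 and vinblastine-selected MDR1-overexpressing KBV-1 grown as monolayers in 5% CO2, Dulbecco's medium with 10% heat-inactivated FBS. Cytotoxicity by MTT microtiter tetrazolium assay after continuous exposure to varying drug concentrations for 4 days; IC50 calculated.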

[5] = test system: KB 3-1; test: Cytotoxicity against human epidermoid carcinoma (KB3-1) cell line.; type: functional, cell-based
Method in brief: as §2

[6] = test system: KB; test: Cytotoxicity against human epidermoid carcinoma vinblastine-selected multidrug-resistant (KBV-1) cell line; type: functional, cell-based
Method in brief: (§3)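 KB3-1 epidermoid carcinoma cells and KBV-1, their vinblastine-selected MDR1-overexpressing variant, were grown as monolayers in 5% CO2 in Dulbecco's medium with 10% heat-inactivated FBS. Viability was measured by MTT tetrazolium microtiter assay after 4 days of continuous exposure to varying drug concentrations, and IC50 was calculated.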

[7] = test system: KB 3-1; test: Cytotoxicity against human epidermoid carcinoma (KB3-1) cell line; type: functional, cell-based
Method in brief: as §3

[8] = test system: RPMI 8402; test: Cytotoxicity against Camptothecin-resistant (CPT -K5) cell line; type: functional, cell-based; settings: Homo sapiens
Method in brief: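 MTT tetrazolium assay in 96-well plates on CPT-K5, a camptothecin-resistant variant of human lymphoblast RPMI 8402, grown in suspension at 37 °C, 5% CO2 in RPMI medium with 10% heat-inactivated FBS, 2 mM L-glutamine, penicillin and streptomycin. Cells were exposed continuously to varying drug concentrations, with MTT read at the end of day 4. IC50 was calculated.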

| SMILES | Relative concentration [1] | pIC50 [2] | pIC50 [3] | pIC50 [4] | pIC50 [5] | pIC50 [6] | pIC50 [7] | pIC50 [8] |
| --- | --- | --- | --- | --- | --- | --- | --- | --- |
| CCCc1ccc2[nH]c(-c3ccc4[nH]c(-c5ccc6[nH]cnc6c5)nc4c3)nc2c1 | 100 | 4.70 | 5.12 |  |  |  |  |  |
| c1cc(-c2ccc3[nH]c(-c4ccc5[nH]c(-c6ccc7[nH]cnc7c6)nc5c4)nc3c2)ccn1 | 2 | 5.60 | 7.46 | 8.00 | 7.70 |  |  |  |
| CCOc1ccc(-c2nc3cc(-c4nc5cc(N6CCN(C)CC6)ccc5[nH]4)ccc3[nH]2)cc1 |  |  | 7.52 |  |  | 5.92 | 8.00 | 6.05 |
| c1ccc(-c2ccc3[nH]c(-c4ccc5[nH]c(-c6ccc7[nH]cnc7c6)nc5c4)nc3c2)cc1 | 2 | 6.24 | 7.05 | 6.46 | 6.24 |  |  |  |
| c1ccc2[nH]c(-c3ccc4[nH]c(-c5ccc6[nH]cnc6c5)nc4c3)nc2c1 | 1.1 | 4.55 | 4.85 |  |  |  |  |  |
| COc1ccc(-c2nc3cc(-c4nc5cc(-c6nc7cc(C#N)ccc7[nH]6)ccc5[nH]4)ccc3[nH]2)cc1 | 1000 |  | < 4.70 |  |  |  |  |  |
| N#Cc1ccc2[nH]c(-c3ccc4[nH]cnc4c3)nc2c1 | 1000 |  | < 4.60 |  |  |  |  |  |
| c1cncc(-c2ccc3[nH]c(-c4ccc5[nH]c(-c6ccc7[nH]cnc7c6)nc5c4)nc3c2)c1 | 2 | 5.60 | 7.46 | 7.70 | 7.70 |  |  |  |
| COc1ccc(-c2nc3cc(-c4nc5cc(C#N)ccc5[nH]4)ccc3[nH]2)cc1 | 3.3 |  | 4.57 |  |  |  |  |  |
| c1ccc(-c2ccc3[nH]c(-c4ccc5[nH]c(-c6ccc7[nH]cnc7c6)nc5c4)nc3c2)nc1 | 3.3 | 5.24 | 6.80 | 7.05 | 7.30 |  |  |  |
| N#Cc1ccc2[nH]c(-c3ccc4[nH]c(-c5ccc6[nH]cnc6c5)nc4c3)nc2c1 | 1 | < 4.60 | < 4.60 |  |  |  |  |  |
